We go through six molecules from ChEMBL document CHEMBL4665894, “Driving Potency with Rotationally Stable Atropisomers: Discovery of Pyridopyrimidinedione-Carbazole Inhibitors of BTK” (ACS Med Chem Lett, 2020).

Several values for one entry are separate records, joined by “and”; a condition that tells them apart may be missing. Identical values can stand only once.

The species named for data set [1] is Homo sapiens. The experiment in a line: Selectivity ratio of IC50 for JAK2 (unknown origin) to IC50 for recombinant full-length His-tagged human BTK expressed in baculovirus expression system.
In data set [2] the target is T1, Tyrosine-protein kinase BTK (Homo sapiens, UniProt Q06187). The experiment in a line: Inhibition of BTK in human Ramos B cells assessed as reduction in goat anti human IgM-stimulated calcium flux preincubated for 1 hr followed by goat anti human IgM addition and measured for 180 secs by FLIPR assay. The data set is classed as cell-based.
For data set [3], the target named is T1, Tyrosine-protein kinase BTK. The experiment in a line: Inhibition of BTK in human whole blood assessed as reduction in goat anti human IgM/human IL4-stimulated CD69 cell surface expression on peripheral B cells incubated for 18 hrs by FACS analysis. The data set is classed as tissue-based. In general terms: Flow cytometry measures light scatter and fluorescence of single cells or particles in a stream.

The nature of data set [4]: Cmax in mouse at 10 mg/kg, PO. More on the design: route oral, dose 10 mg/kg. As to conditions: in vivo. The class given is ADME, organism-based.
The nature of data set [5]: AUC in mouse at 10 mg/kg, PO. The data set is classed as ADME, organism-based. More on the design: dose 10 mg/kg. The settings on record: in vivo.
Data set [6] in a line: Glutathione reactivity in human liver microsomes assessed as GSH-adduct formation at 10 uM incubated for 60 mins. The data set is classed as ADME. As to conditions: 1 h.
Data set [7] deals with B cell. The experiment in a line: Antiproliferative activity against anti-IgM/IgG-induced human peripheral B cells. The class given is functional, cell-based. The essentials:
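B cell receptor stimulation of human peripheral B cells with anti-IgM/IgG (proliferation read-out), of human whole blood with anti-IgM (CD69 surface expression), and of mouse whole blood with anti-IgM/IgG (CD69 surface expression). IC50 reported as the mean of at least three determinations; for line 9 a single determination is also reported.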

Data set [8] has as its target T1, Tyrosine-protein kinase BTK. The experiment in a line: Inhibition of recombinant full-length His-tagged human BTK expressed in baculovirus expression system using fluoresceinated peptide as substrate incubated for 60 mins by fluorescence assay.
Data set [9] in a line: Stability of the compound in human whole blood assessed drug degradation at 0.5 uM incubated for 10 mins. The data set is classed as ADME, tissue-based. As to conditions: read-out: Drug degradation. Put shortly:
(§1)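 Test compound spiked into human whole blood at 0.5 µM and incubated; remaining parent tracked over time, with samples at 10 min and at 2 h.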

A short description of data set [10]: Stability of the compound in human whole blood assessed drug degradation at 0.5 uM incubated for 2 hrs. The data set is classed as ADME, tissue-based. As to conditions: read-out: Drug degradation. Put shortly: as §1

T1 sequence (Q06187 whole entry): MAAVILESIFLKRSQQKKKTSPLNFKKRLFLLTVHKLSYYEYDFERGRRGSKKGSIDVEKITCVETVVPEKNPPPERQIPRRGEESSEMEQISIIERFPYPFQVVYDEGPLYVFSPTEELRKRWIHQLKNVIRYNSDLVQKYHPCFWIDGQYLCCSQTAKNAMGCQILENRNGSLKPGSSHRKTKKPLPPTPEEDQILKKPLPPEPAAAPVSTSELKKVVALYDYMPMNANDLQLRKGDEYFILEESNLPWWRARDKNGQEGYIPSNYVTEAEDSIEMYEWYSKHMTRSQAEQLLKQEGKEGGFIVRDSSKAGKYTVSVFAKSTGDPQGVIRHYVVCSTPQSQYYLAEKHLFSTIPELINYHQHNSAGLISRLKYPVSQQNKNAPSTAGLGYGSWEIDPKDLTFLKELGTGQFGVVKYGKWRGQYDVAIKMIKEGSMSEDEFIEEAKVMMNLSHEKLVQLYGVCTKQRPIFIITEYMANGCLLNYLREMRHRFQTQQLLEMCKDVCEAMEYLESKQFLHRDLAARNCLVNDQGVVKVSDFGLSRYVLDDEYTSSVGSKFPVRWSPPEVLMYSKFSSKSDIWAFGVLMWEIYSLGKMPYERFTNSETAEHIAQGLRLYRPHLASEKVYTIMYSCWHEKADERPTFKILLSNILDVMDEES

By IC50 is commonly meant the point on the concentration scale where inhibition reaches its midpoint. Broadly, the Cmax is the maximum level reached in the sampled fluid or tissue. What is called AUC is concentration integrated over time. A higher AUC goes with more exposure. On to `Cc1c(-c2ccc(C(N)=O)c3[nH]c4cc(C(C)(C)O)ccc4c23)cccc1-n1c(=O)cc2c(Cl)cccn2c1=O`, for which the Ratio IC50 in data set [1] is 1400 and 1100 and 2500. Besides, the IC50 in [2] is 12 nM and 18 nM and 13 nM; in data set [3] it was 120 nM and 78 nM and 69 nM. In data set [4], this molecule gave a Cmax of 3500 nM. Moreover, the AUC in data set [5] came out at 23 µM·h. Moreover, the Stabilty result in [6] is “Stable”.

Consider `COc1ccn2c(=O)n(-c3cccc(-c4ccc(C(N)=O)c5[nH]c6cc(C(C)(C)O)ccc6c45)c3C)c(=O)cc2c1`, for which, in data set [1], the Ratio IC50 worked out at 1600. For the same molecule, the IC50 in data set [2] came to 19 nM; in [3], 140 nM. In addition, the maximum concentration (Cmax) in [4] is 1300 nM. The AUC in data set [5] turned out to be 3.9 µM·h.

In the case of `COc1cccn2c(=O)n(-c3cccc(-c4ccc(C(N)=O)c5[nH]c6cc(C(C)(C)O)ccc6c45)c3C)c(=O)cc12`, in [1], the Ratio IC50 amounted to 1900. For the same molecule, the figures for the IC50 in [2] and in [3] were 19 nM and 140 nM, respectively. Also, the Cmax in [4] is 1300 nM. This molecule also returned an AUC in data set [5] of 4 µM·h.

Molecule `Cc1c(-c2ccc(C(N)=O)c3[nH]c4cc(C(C)(C)O)ccc4c23)cccc1-n1cnc2ccccc2c1=O` registered an AUC in data set [5] of 80 µM·h. Inhibition in [7] was half-maximal at 8 nM (IC50).

On to `Cc1c(-c2ccc(C(N)=O)c3[nH]c4cc(C(C)(C)O)ccc4c23)cccc1-n1c(=O)cc2c(F)cccn2c1=O`, for which the IC50 in [8] is 0.86 nM; in [2], 19 nM and 18 nM and 14 nM; in data set [3], 75 nM and 91 nM and 79 nM. In addition, the Ratio IC50 in data set [1] was 1100 and 500 and 870. The molecule further registered a Cmax in data set [4] of 5200 nM. This molecule also showed an AUC in [5] of 28 µM·h.

With `Cc1c(-c2ccc(C(N)=O)c3[nH]c4cc(C(C)(C)O)ccc4c23)cccc1-n1c(=O)cc2cc(Cl)ccn2c1=O`, the IC50 in data set [8] stood at 0.49 nM; in [2], 3.1 nM; in data set [3], 3000 nM. Also, the Ratio IC50 in data set [1] is 1500. Besides, the metabolised at 10 min, 0.5 µM in data set [9] was > 85%. Moreover, in [10], the metabolised at 2 h, 0.5 µM is 100%. Besides, the Stabilty result in [6] is recorded as “Unstable”.
